Bioassay records (PubChem BioAssay)
A selection: hits, their analogues and other compounds. The true share with any hit is near 1.8%.
GALR2 blocker: blocks the human galanin receptor 2 | inhibition, % at 4 µM | O43603 | 0.39% of 140,000 active | GALR2-expressing cells, antagonist mode;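 note: cells stimulated with galanin 1-16 at roughly its EC80; 0% = agonist challenge control and 100% = basal control without agonist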
S1P2 agonist: S1P2 (human) receptor agonism | 0.46% of 97,000 active | AID 729 | activation, % at 4.5 µM | O95136 | S1P2-expressing cell line, agonist reporter read-out; in the data active = activation above about 16%;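 note: 0% = vehicle low control and 100% = maximal reference agonist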
Target sequence (O95136 whole entry, looked up): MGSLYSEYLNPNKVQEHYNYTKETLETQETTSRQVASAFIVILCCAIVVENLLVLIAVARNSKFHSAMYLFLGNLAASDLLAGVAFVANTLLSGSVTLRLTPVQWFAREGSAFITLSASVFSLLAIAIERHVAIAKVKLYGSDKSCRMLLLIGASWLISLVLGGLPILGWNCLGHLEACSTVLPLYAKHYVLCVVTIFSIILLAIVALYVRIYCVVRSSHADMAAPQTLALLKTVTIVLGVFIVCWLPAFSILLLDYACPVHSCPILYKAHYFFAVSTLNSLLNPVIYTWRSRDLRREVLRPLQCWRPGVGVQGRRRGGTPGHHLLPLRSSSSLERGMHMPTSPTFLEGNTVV
HIV Rev-RRE inh: disrupts HIV-1 Rev binding to RRE RNA; inhibition, % at 8 µM; AID 704; P05866; 0.79% of 97,000 active; Rev peptide-RRE RNA binding, FRET;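 active = inhibition above the screen-wide mean plus 3 SD, cut at about 35% in these data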;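 note: 0% = median DMSO wells and 100% = median Neomycin B control wells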
Target sequence (P05866 whole entry, looked up): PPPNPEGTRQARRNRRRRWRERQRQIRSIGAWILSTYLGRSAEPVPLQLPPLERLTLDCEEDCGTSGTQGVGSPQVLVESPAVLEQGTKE
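Material: labelled RRE RNA duplex and labelled Rev peptide / Buffer or medium: HEPES pH 7.5 salt buffer with EDTA / Compound dosing: single point, 8 µM final nominal compound concentration / Benchmarks: DMSO low control, neomycin B high control / Timing: 5 min preincubation and 15 min binding, 25 °C / Technique: FRET fluorescence readout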
GALR2 ag: activates the human galanin receptor 2; GALR2-expressing cells, agonist activation read-out; 0.48% of 140,000 active; AID 803; activation, % (concentration not given with the values); in the data active = activation above about 5%, passing the limit was not always enough;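 note: 0% = vehicle buffer wells and 100% = reference agonist at full effect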
S1P2 antag: antagonists of human S1P2 receptor | inhibition, % at 5 µM | cell-based S1P2 antagonist assay, inhibition at 5 uM | AID 736 | 0.21% of 97,000 active; in the data active = inhibition above about 45%;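 note: CRE beta-lactamase reporter cells expressing human S1P2 stimulated with S1P; 0% = agonist at EC80 alone and 100% = agonist plus reference antagonist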
EphB4 antag: blocks human EphB4 binding to ephrin-B2. P54760. EphB4 LBD / TNYL-RAW-Alexa532 peptide, fluorescence polarization. inhibition, % at 7 µM. 0.15% of 97,000 active. AID 720;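 active = inhibition above the screen-wide mean inhibition plus 3 SD, cut at about 15% in these data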;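 note: 0% = DMSO wells and 100% = excess unlabeled TNYL-RAW peptide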
GALR2 ant conf: confirmation of human galanin receptor 2 (GALR2) antagonists; shares compounds with GALR2 blocker; GALR2-expressing cells, antagonist mode, inhibition; inhibition, % at 4 µM; 60% of 480 active; AID 866;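 note: cells stimulated with galanin at about its EC80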
BLA inh counter: inhibits beta-lactamase reporter in GALR2 antagonist counterscreen. shares compounds with GALR2 blocker. AID 867. CHO NFAT-BLA reporter, beta-lactamase FRET, thapsigargin-stimulated. inhibition, % at 4.2 µM. 36% of 480 active;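 active = inhibition above the mean inhibition across tested compounds plus 3 SD, cut at about 27% in these data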;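 note: 0% = 500 nM thapsigargin stimulated wells and 100% = unstimulated BSA only wells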
Active calls of the source: *; nt = not tested or not shown. Cut-off read from the data, not from the text of the source, unless noted: active = inhibition above about 27%; inactive = the rest.

SMILES	GALR2 blocker	S1P2 agonist	HIV Rev-RRE inh	GALR2 ag	S1P2 antag	EphB4 antag	GALR2 ant conf	BLA inh counter
Cc1ccc(S(=O)(=O)NCc2ccncc2)cc1	31*	0	0	-1	37	0	39*	5
S=C(Nc1cccc(Cl)c1)Nc1cccc2cnccc12	30*	nt	nt	-1	nt	nt	22	11
O=C(c1ccccc1)c1ccc2nc(-c3ccc(NC(=O)c4ccccc4F)cc3)[nH]c2c1	39*	-8	2	4	31	8	31*	10
CCc1nnc(NC(=O)C=C(C)C)s1	28*	-2	7	-4	6	6	9	11
CCN(CC)c1ccc(C(=O)N/N=C(\C)c2ccc(O)cc2)cc1	30*	nt	nt	-3	nt	nt	24	7
CSc1nnc(-c2cc3c(s2)-c2ccccc2CC3)o1	-4	-3	-2	0	17	-4	nt	nt
CNc1ncc(Cc2ccccc2)s1	-12	nt	nt	0	nt	nt	nt	nt
CCOC(=O)N1CCN(C(=O)CSCC(=O)Nc2nc(-c3ccc(OC)cc3)cs2)CC1	9	-3	13	-2	-2	4	nt	nt
CN1CCc2nc3ccc(Cl)cc3c(-c3ccccc3Cl)c2C1	-5	nt	nt	-1	nt	nt	nt	nt
CC[C@@H]1C=C(C)C[C@H](C)C[C@H](OC)[C@H]2O[C@@](O)(C(=O)C(=O)N3CCCC[C@H]3C(=O)O[C@H](/C(C)=C/[C@@H]3CC[C@@H](O)[C@H](OC)C3)[C@H](C)[C@@H](O)CC1=O)[C@H](C)C[C@@H]2OC	101*	nt	nt	-1	nt	nt	103*	104*
Cc1sc2ncnc(SCC(=O)c3ccc4c(c3)OCCO4)c2c1-c1ccccc1	3	nt	nt	0	nt	nt	nt	nt
COc1ccccc1OCCOc1ccc(/C=C2/C(=N)N3OC(C)=CC3=NC2=O)cc1OC	0	-4	5	-2	-7	-8	nt	nt
Cc1nc([N+](=O)[O-])c(Sc2nc3ccccc3n2C)n1Cc1ccccc1	31*	nt	nt	0	nt	nt	23	6
O=C(CNC(=O)c1ccc(-c2ccccc2)cc1)OCc1ccc(Br)cc1	-4	nt	nt	-1	nt	nt	nt	nt
Cc1ccc(C)c(NC(=O)CSc2nnc3n2CCCCC3)c1	-3	nt	nt	1	nt	nt	nt	nt
CCCn1c(CC)nc([N+](=O)[O-])c1S(=O)(=O)c1ccccc1	24	-7	5	-2	36	8	nt	nt
CCOC(=O)C1=C(C)NC(=S)NC1/C=C/c1ccccc1 (centres undefined)	-2	nt	nt	-1	nt	nt	nt	nt
COc1cccc(-n2c(SCC(=O)NCc3cccs3)nc3ccccc3c2=O)c1	7	nt	nt	-1	nt	nt	nt	nt
Cc1[nH]c2ccccc2c1-c1nc2ccccc2[nH]1	42*	nt	nt	-2	nt	nt	49*	11
CCc1ccccc1NC(=O)CN(C)C(=O)Cn1ncc(Cl)c(Cl)c1=O	78*	nt	nt	-2	nt	nt	75*	23
CC(=O)Nc1nc2n(n1)C(c1ccc(F)cc1)C=C(c1ccccc1)N2 (centres undefined)	31*	-9	56*	-2	56*	-1	28*	45*
Cc1ccc(-c2cc(C(=O)N(C)Cc3cnn(C)c3C)c3cc(Br)ccc3n2)cc1	28*	nt	nt	0	nt	nt	24	6
C=CCSC(=C(C#N)C#N)c1cc2c([nH]1)CCCC2	31*	-5	25	-1	8	3	27*	17
Oc1c(Cl)cccc1C=Nc1cc(C(F)(F)F)ccc1N1CCCC1	32*	-4	3	-2	8	-3	16	17
CCN(CC)c1ccc(/C=N/Nc2nc3ccccc3[nH]2)cc1	42*	nt	nt	4	nt	nt	35*	23
